Screens: PubChem BioAssay, several laboratories
Thrombin inh – human alpha-thrombin inhibitors, primary screen, counter-screen for coagulation protease inhibitor project, biochemical, 1536-well, fluorogenic AMC substrate | Boc-VPR-AMC fluorogenic substrate cleavage | inhibition, % at 5 µM | hit rate 0.26% among 220,000;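 active means inhibition at or above 40%; inactive means inhibition below 40%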
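Test system: human alpha-thrombin protein / Dosing: one concentration per compound, 5 µM, with 0.2% DMSO / Medium: pH 7.5 Tris-saline with Tween 20 / Benchmarks: no-compound enzyme wells and no-enzyme blanks / Read-out basis: percent inhibition of thrombin substrate cleavage / Timing: reaction at room temperature / Measured by: fluorescence, ex 355 nm, em 460 nm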
FXIIa inh 1536 – human FXIIa protease inhibitors, primary screen, biochemical, 1536-well | purified FXIIa, Boc-QGR-AMC fluorogenic substrate, 2 h | inhibition, % at 5 µM | AID 800, 2007 | hit rate 0.3% among 220,000; in the data active means inhibition above about 40%
hK5 inh – human KLK5 protease inhibitors, primary screen, biochemical, 1536-well; Kallikrein-5 (Homo sapiens), Q9Y337; recombinant hK5, fluorogenic AMC substrate cleavage; inhibition, % at 5 µM; hit rate 0.59% among 210,000; AID 873, 2007;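 active means inhibition of 40% or more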
FXIa inh – human FXIa protease inhibitors, primary screen, biochemical, 1536-well; inhibition, % at 5 µM; hit rate 0.14% among 220,000; purified FXIa, Boc-Glu-Ala-Arg-AMC fluorogenic substrate; AID 798, 2007; Coagulation factor XI (Homo sapiens), P03951;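 active means inhibition of at least 40%; inactive means inhibition below 40%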;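 further: fluorescence of freed AMC excited at 355 nm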
Furin inhibitor – human furin inhibitors, primary screen, biochemical, fluorescence intensity. purified furin, fluorogenic substrate cleavage. inhibition, % at 20 µM or 30 µM. hit rate 0.061% among 220,000; in the data active means inhibition above about 25%
Target sequence (P09958 108-714 limits assumed): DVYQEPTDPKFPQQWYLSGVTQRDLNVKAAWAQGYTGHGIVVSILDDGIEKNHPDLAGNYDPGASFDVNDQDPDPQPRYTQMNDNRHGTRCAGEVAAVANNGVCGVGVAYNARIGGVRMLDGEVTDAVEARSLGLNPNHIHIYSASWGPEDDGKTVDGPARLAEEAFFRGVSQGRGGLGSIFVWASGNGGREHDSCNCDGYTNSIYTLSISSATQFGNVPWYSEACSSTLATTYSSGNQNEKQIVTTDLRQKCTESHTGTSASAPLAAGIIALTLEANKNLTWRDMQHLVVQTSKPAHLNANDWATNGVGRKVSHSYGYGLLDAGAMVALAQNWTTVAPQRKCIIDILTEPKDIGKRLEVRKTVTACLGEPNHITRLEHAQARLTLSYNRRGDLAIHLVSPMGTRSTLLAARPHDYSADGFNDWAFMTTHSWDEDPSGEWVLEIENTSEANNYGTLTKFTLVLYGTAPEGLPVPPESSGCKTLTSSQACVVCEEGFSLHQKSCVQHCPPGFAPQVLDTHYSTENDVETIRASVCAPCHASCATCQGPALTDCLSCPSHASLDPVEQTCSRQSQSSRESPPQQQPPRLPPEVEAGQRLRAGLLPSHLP
Numbers stand for hits; - = inactive; . = not tested or not shown. Most compounds without a hit are left out; they make up all but 1.1% or so of the library.

SMILES | Thrombin inh | FXIIa inh 1536 | hK5 inh | FXIa inh | Furin inhibitor
COc1cccc(-c2csc(N3CCN(C(=S)Nc4ccccc4)CC3)n2)c1 | - | - | 112.1 | - | -
CCOc1ccc(C(=O)NCCCN2CCOCC2)cc1OCC | - | . | - | - | -
CC(=O)N1CCN(c2ccc([N+](=O)[O-])cc2)CC1 | - | - | - | - | -
COc1ccc(C2C(C(=O)O)c3ccccc3C(=O)N2C)cc1Br (stereo not given) | - | 58 | - | - | -
Cc1ccc(C2c3c(oc4ccccc4c3=O)C(=O)N2c2nncs2)cc1 (stereo not given) | - | - | - | - | -
COC(=O)C1(C)Cc2cc(OC(C)=O)c(OC(C)=O)cc2N1 (stereo not given) | - | - | - | - | -
CCOc1ccc(NC(=O)Cn2cncc2-c2ccc([N+](=O)[O-])cc2)cc1 | - | - | 41 | - | -
Cc1oc(-c2ccccc2Cl)nc1CN1CCCCC1c1cccnc1 (stereo not given) | - | - | - | - | -
O=C(Nc1ccccc1C(=O)NCc1ccco1)c1ccccc1 | - | - | - | - | -
O=C(c1nc2ccccc2s1)N1CCSCC1 | - | - | - | - | -
Cc1ccc(C)c2sc(N)nc12 | - | - | - | - | -
COc1cc(C(=O)NC(=S)N(C)Cc2ccccc2)cc(OC)c1OC | - | - | - | 101 | -
O=C(CS(=O)(=O)c1ccc2ccccc2c1)Nc1ccccc1Cl | - | - | 58 | - | -
CCOc1ccc(-c2csc(Cn3c(CN4CCN(C)CC4)nc4ccccc4c3=O)n2)cc1 | - | - | - | - | -
CCOC(=O)c1c(C)n(C)c2ccc(OC)c(NC(=O)CN3CCSCC3)c12 | - | - | - | - | -
O=S(=O)(N1CCCCC1)N1CCN(c2ccccc2F)CC1 | - | 47.7 | - | - | -
Cc1ccc(/C=N/Nc2cc(C)nc(NCc3ccccc3)n2)cc1 | - | - | - | - | -
Cc1sc2nc(N)sc2c1C | - | - | 63 | - | -
CCOc1ccc(CCNC(=O)C2CCN(S(=O)(=O)N3CCC(C)CC3)CC2)cc1OCC | - | - | - | - | -
COc1ccc(Cn2c(-c3ccc(Br)cc3)c[n+]3ccccc23)cc1 | - | - | - | - | -
C=CCn1c(Cc2cccs2)nnc1SCC(=O)NCc1ccco1 | - | - | - | 48 | -
S=C1Nc2ccccc2Sc2ccc(Cl)cc21 | - | - | 67.1 | - | -
Cc1nc(SCC(=O)NC(=O)NC(C)C)nc(C)c1C | - | - | 50.1 | - | -
CCN(CC)CCCN1C(=O)CSC1c1ccc2c(c1)OCO2 (stereo not given) | - | - | 51.8 | - | -
COC(=O)Cc1c(C)nc2nc(-c3ccc(C)cc3)[nH]n2c1=O | - | 40.2 | - | - | -
SMILES | Thrombin inh | FXIIa inh 1536 | hK5 inh | FXIa inh | Furin inhibitor
CCc1ccc(NC(=S)Nc2ccc3[nH]c(=O)[nH]c3c2)cc1 | - | - | - | - | -
COC(=O)c1cc(CSc2nnc(NC3CCCCC3)s2)oc1C | - | - | 42 | - | -
COc1cccc(NC(C(=O)Nc2cccc(C(C)=O)c2)c2ccccc2)c1 (stereo not given) | - | 54 | - | - | -
C=C(C)C(=O)Nc1cccc(C2=NOC3(C2)C[C@H](C(N)=O)N(C(=O)CC)C3)c1 (stereo not given in full) | - | 55.0 | - | - | -
CCCc1nc2c(=O)[nH]c3ccccc3c2o1 | - | - | 44 | - | -
CN1C(=O)C(O)(c2sc(N)nc2-c2ccccc2)c2ccccc21 (stereo not given) | - | - | 56 | - | -
O=C(Cn1nc(-c2ccc(Cl)cc2)ccc1=O)NCC1CCCO1 (stereo not given) | - | - | 51 | - | -
Oc1ccc2ccccc2c1C=NC12CN3CCN(CN(C3)C1)C2 | - | - | 44 | - | -
COc1cc([N+](=O)[O-])ccc1NC(=S)Nc1cc(C(=O)OC(C)C)cc(C(=O)OC(C)C)c1 | - | - | - | - | -
O=c1c2ccccc2nnn1CSc1nnc2sc3ccccc3n12 | - | - | - | - | -
Nc1nc(-c2ccc(Br)s2)c(Br)s1 | - | - | - | - | -
CCOc1ccc(Nc2cc(Nc3ccccc3OCC)nc(C=C(C#N)C#N)n2)cc1 | - | - | - | - | -
CCn1nc(C)c(CNC(=O)c2cc(COc3ccc(F)cc3Cl)on2)c1C | - | 43 | - | - | -
CC(=O)c1ccc(NC(=S)NNC(=O)c2ccncc2)cc1 | - | - | - | - | -
Cc1nc(SCC(=O)NC(=O)NC(C)(C)C)nc(C)c1C | - | - | - | - | -
Cc1cc(N/N=C/c2ccccc2Br)nc2ccccc12 | - | - | 42.0 | - | -
Cc1cccc2cc(C(c3nnnn3CC3CCCO3)N3CCc4ccccc4C3)c(=O)[nH]c12 (stereo not given) | - | - | 43.5 | - | -
COc1cc(C(=O)Nc2nc(-c3cccs3)cs2)cc(OC)c1OC | 73.2 | - | - | - | -
CCOC(=O)c1ccc2c(c1)nc(C1CCN(S(=O)(=O)c3cccs3)CC1)n2CC | - | 52.3 | - | - | -
COc1ccc(Cl)cc1S(=O)(=O)NCc1cccs1 | - | - | - | - | -
Cn1c(SCC(=O)NCc2cccs2)nnc1-c1cccs1 | - | - | 52 | - | -
CCN(CC)CCCN1C(=O)CSC1c1ccc([N+](=O)[O-])cc1 (stereo not given) | - | - | - | - | -
C=CCOC(=O)c1c(C)nc2cc3c(cc2c1C)OCO3 | - | - | 44 | - | -
CCCCC(=O)Nc1cc(C(=O)NCCc2ccccc2)ccc1Cl | - | - | 63.3 | - | -
COC(c1ccccc1)c1nnc(CCC(=O)N(C)Cc2cccc(-n3cccn3)c2)o1 (stereo not given) | 40 | . | . | - | -
SMILES | Thrombin inh | FXIIa inh 1536 | hK5 inh | FXIa inh | Furin inhibitor
O=C(Nc1ccc(F)cc1)C1CCN(c2nnnn2-c2ccccc2)CC1 | - | - | - | - | -
COc1cc2c(cc1OC)CN(Cc1cc(OC)c(O)c(OC)c1)CC2 | - | - | - | - | -
CCn1c(SCC(=O)Nc2cccnc2Cl)nnc1-c1ccccc1 | - | 105.9 | 62.0 | - | -
CCOC(=O)CN/C=C(\C#N)c1ccccc1 | - | - | - | - | -
CCOC(=O)c1c(C)n(C)c2ccc(OC)c(NC(=O)CCN3CCC(Cc4ccccc4)CC3)c12 | - | - | - | 51.8 | -
Cc1ccc(N=CC=C2OC(C)(C)C(C)(C)O2)c(C)c1 | - | - | - | - | -
CC(=O)c1ccc(N2CCN(C(=O)CCCn3c(=S)[nH]c4cc5c(cc4c3=O)OCO5)CC2)cc1 | - | - | - | - | -
CCOC(=O)c1cccc(NC(=O)C2CCN(S(=O)(=O)c3cccs3)CC2)c1 | - | - | - | - | -
O=C(N/N=C/c1ccc(N2CCOCC2)cc1)C1CC1 | - | . | - | - | -
O=C(CSc1nc2cccnc2n1Cc1ccccc1)N1CCCC1 | - | - | 46.0 | - | -
CN(C)c1cc(-c2ccc(Cl)c(Cl)c2)oc(=O)c1Cl | - | - | - | - | -
CCSc1nc2cc(OC)c(OC)cc2c(=O)n1CC | - | - | 66 | - | -
